Laboratory results published in paper PMC10032210 (Biomaterials, 2022).

Assays:
PANC1 = assay: In vitro uptake of GNRs, gold content by ICP-MS; assay type: cell-based, Human; settings: 10 μM CA074 for 12 hr, then peptide GNR 24 hr
How it was run: (§1)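 Cells in 10% FBS medium (HT29 McCoy's, MDA MB231 DMEM, PANC1 RPMI 1640) at 37 °C, 5% CO2. At 70% confluence: 10 μM CA074 for 12 hr, then 0.05 OD GNR in serum-free medium for 24 hr. Cells washed, trypsinized, pelleted, dried at 56 °C and digested in aqua regia (60 °C, 4 hr). Gold measured by ICP-MS against gold standards, normalized to cell count; mean ± SEM.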

HT29 xenograft tumors = assay: In vivo tumor uptake of GNRs, gold content by ICP-MS; set-up: species or system mice; settings: CA074 10 mg/kg i.p., peptide GNR 8 OD i.v., 24 hr
How it was run: (§2)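 Male athymic Swiss nude mice carried bilateral subcutaneous HT29, HCT116 and DLD1 xenografts (1×10^6 cells in PBS). At 7–8 mm tumors, mice were randomized, n=4/group. CA074 10 mg/kg i.p. daily; 100 μL of 8 OD GNR i.v. by tail vein on day 3 of CA074. At 24 hr, tumors and organs were harvested, weighed, lyophilized and digested in aqua regia. Gold by ICP-MS per gram dry tissue; mean ± SEM, unpaired two-tailed t-test.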

MDAMB231 = assay: In vitro uptake of GNRs, gold content by ICP-MS; assay type: cell-based, Human; settings: 10 μM CA074 for 12 hr, then peptide GNR 24 hr
How it was run: as §1

HT29 = assay: In vitro uptake of GNRs, gold content by ICP-MS; assay type: cell-based, Human; settings: 10 μM CA074 for 12 hr, then peptide GNR 24 hr
How it was run: as §1

HCT116 xenograft tumors = assay: In vivo tumor uptake of GNRs, gold content by ICP-MS; set-up: species or system mice; settings: CA074 10 mg/kg i.p., peptide GNR 8 OD i.v., 24 hr
How it was run: as §2

Cathepsin B = Cathepsin B (Homo sapiens, UniProt P07858); assay: Cathepsin B-mediated hydrolysis of peptide constructs followed by HPLC; assay type: biochemical; settings: Cathepsin B 1.34 × 10^−13 M, 25 °C, least-squares regression
How it was run: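 Substrate at 1·10^-7 M with cathepsin B (1.34·10^-13 M, activated by 1 mM DTT) in 50 mM sodium citrate pH 6.0, 1 mL, filter-sterilized, held dark at 25 °C. Repeated reversed-phase HPLC injections ran over ≥6× reaction half-life; UV detection at 220 nm. Percentage substrate remaining came from peak area versus known injected amount. Pseudo-first-order half-life given as mean ± SD; ≥3 repeats.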

Compound	change in peptide GNR uptake (ICP-MS) with CA074 compared to peptide GNRs alone (PANC1)	effect of inhibitor on peptide GNR uptake by xenograft tumors (ICP-MS) (HT29 xenograft tumors)	change in peptide GNR uptake (ICP-MS) with CA074 compared to peptide GNRs alone (MDAMB231)	change in peptide GNR uptake (ICP-MS) with CA074 compared to peptide GNRs alone (HT29)	effect of inhibitor on peptide GNR uptake by xenograft tumors (ICP-MS) (HCT116 xenograft tumors)	degradation reaction half-life (t½) relative to native GFGFVG peptide (Cathepsin B)
CCCNC(=O)[C@H]1O[C@@H]1C(=O)N[C@H](C(=O)N1CCC[C@H]1C(=O)O)[C@@H](C)CC [CA074]	two-fold reduction	abrogates the increased uptake	two-fold reduction	two-fold reduction	abrogates the increased uptake	
MeO-PEG20k-GFGFVG [PEGylated GFGFVG]						nearly three-fold
MeO-PEG20k-GGFGFVGGR9WC						about three-fold higher
